From publication PMC4755333 (Journal of medicinal chemistry, 2011)
Where two headings read alike, the source gives them in different places. Blank lines part the entries; values can stand above or below the compound they belong to.

Legend:
[1] = tested on: cancer cell lines; assay type: cell-based; settings: for antiproliferative activity: text summary of Tables 1–3; for activity relative to 47: IC50 values of Table 4; for IC50: read-out: activity/potency range across cancer cell lines
[2] = tested on: LNCaP; experiment: SRB cytotoxicity assay, LNCaP prostate cancer cells; assay type: cell-based, human; settings: read-out: IC50 ± SEM, LNCaP
[3] = tested on: DU 145; experiment: SRB cytotoxicity assay, DU 145 prostate cancer cells; assay type: cell-based, human; settings: read-out: IC50 ± SEM, DU 145
[4] = tested on: PPC-1; experiment: SRB cytotoxicity assay, PPC-1 prostate cancer cells; assay type: cell-based, human; settings: read-out: IC50 ± SEM, PPC-1
[5] = tested on: B16-F1; experiment: SRB cytotoxicity assay, B16-F1 mouse melanoma cells; assay type: cell-based; settings: read-out: IC50 ± SEM, B16-F1, 96 h treatment
[6] = tested on: PC-3; experiment: SRB cytotoxicity assay, PC-3 prostate cancer cells; assay type: cell-based, human; settings: read-out: IC50 ± SEM, PC-3
[7] = tested on: A375; experiment: SRB cytotoxicity assay, A375 melanoma cells; assay type: cell-based, human; settings: read-out: IC50 ± SEM, A375, 96 h treatment
[8] = tested on: WM-164; experiment: SRB cytotoxicity assay, WM-164 melanoma cells; assay type: cell-based, human; settings: read-out: IC50 ± SEM, WM-164, 96 h treatment
[9] = Aqueous solubility, Multiscreen solubility filter plate with LC-MS/MS; assay type: physicochemical; settings: for solubility compared with compound 1: Figure 3
[10] = tested on: Bovine brain tubulin; experiment: In vitro tubulin polymerization assay; assay type: biochemical; settings: 5 µM compound, 20 min incubation
In short: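 Bovine brain tubulin (0.4 mg, >97% pure) combined with test compound in general tubulin buffer (80 mM PIPES, 2.0 mM MgCl₂, 0.5 mM EGTA, 1 mM GTP, pH 6.9) at 37 °C. Polymerization tracked as A340 read every 1 min over 20 min. Inhibition expressed against vehicle.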

[11] = Rat pharmacokinetic study; assay type: in vivo, Sprague–Dawley rats; settings: 10 mg/kg

Compound: COc1cc(C(=O)c2cccc(-c3ccccc3)c2)cc(OC)c1OC [Compound 9a, Biphenyl-3-yl(3,4,5-trimethoxyphenyl)methanone]
antiproliferative activity [1]: hundreds of nanomolar range

Compound: 3-(3,4,5-Trimethoxyphenylsulfonyl)biphenyl [Compound 24]
IC50 ([2]; SRB assay, 96 h treatment): > 10 µM
IC50 ([3]; SRB assay, 96 h treatment): > 10 µM
IC50 ([4]; SRB assay, 96 h treatment): > 10 µM
IC50 [5]: > 10 µM
IC50 ([6]; SRB assay, 96 h treatment): > 10 µM
IC50 [7]: > 10 µM
IC50 [8]: > 10 µM

Compound: COc1cc(/C(=N\N)c2csc(-c3ccccc3)n2)cc(OC)c1OC [Compound 14b, (E)-4-(Hydrazono(3,4,5-trimethoxyphenyl)methyl)-2-phenylthiazole]
IC50 ([3]; Homo sapiens, DU-145, 96 h): 1.21 µM

Compound: COc1cc(C(=O)c2coc(-c3ccccc3)n2)cc(OC)c1OC [Compound 6, (2R)-(2-Phenyl-oxazol-4-yl)-(3,4,5-trimethoxy-phenyl)-methanone]
antiproliferative activity [1]: hundreds of nanomolar range

Compound: CO/N=C(\c1cc(OC)c(OC)c(OC)c1)c1csc(-c2ccccc2)n1 [Compound 13d, (E)-(2-Phenylthiazol-4-yl)(3,4,5-trimethoxyphenyl)methanone O-Methyl Oxime]
IC50 ([2]; Homo sapiens, LNCaP, 96 h): > 10 µM
IC50 ([6]; Homo sapiens, PC-3, 96 h): > 10 µM

Compound: COc1cc(C(=O)c2csc(Nc3ccc(C)cc3)n2)cc(OC)c1OC.Cl [Compound 46b, (2-(p-Tolylamino)thiazol-4-yl)(3,4,5-trimethoxyphenyl)methanone Hydrochloride Salt]
activity relative to 47 [1]: over 20 fold
IC50 [1]: 0.035 to 0.065 µM

increase in solubility compared with compound 1 ([9]; PBS, HCl salt): over 35 fold
solubility at […] ([9]; phosphate buffered saline (PBS) buffer, pH 7.4): ≥ 0.035 mg/mL
Compound: COc1cc(C(=O)c2csc(-c3ccc(CN)cc3)n2)cc(OC)c1OC.Cl [Compound 39, (2-(4-(Aminomethyl)phenyl)thiazol-4-yl)(3,4,5-trimethoxyphenyl)-methanone Hydrochloride]

Compound: N-(3,4,5-Trimethoxyphenyl)biphenyl-3-sulfinamide [Compound 26]
IC50 ([2]; SRB assay, 96 h treatment): > 10 µM
IC50 ([3]; SRB assay, 96 h treatment): > 10 µM
IC50 ([4]; SRB assay, 96 h treatment): > 10 µM
IC50 [5]: > 10 µM
IC50 ([6]; SRB assay, 96 h treatment): > 10 µM
IC50 [7]: > 10 µM
IC50 [8]: > 10 µM

Compound: Biphenyl-3-yl(3,4,5-trimethoxyphenyl)sulfane [Compound 23]
IC50 ([2]; SRB assay, 96 h treatment): 2.3 ± 0.2 µM
IC50 ([3]; SRB assay, 96 h treatment): > 10 µM
IC50 ([4]; SRB assay, 96 h treatment): 2.3 ± 0.1 µM
IC50 [5]: 2.4 ± 0.9 µM
IC50 ([6]; SRB assay, 96 h treatment): > 10 µM
IC50 [7]: 1.6 ± 0.4 µM
IC50 [8]: 2 ± 1.2 µM

Compound: COc1cc(C(=O)c2csc(-c3ccc(CN(C)C)cc3)n2)cc(OC)c1OC.Cl [Compound 42, (2-(4-((Dimethylamino)methyl)phenyl)thiazol-4-yl)(3,4,5-trimeth-oxyphenyl)methanone Hydrochloride]
antiproliferative activity [1]: abrogated activity

Compound: COc1cc(C(=O)c2csc(-c3ccc4[nH]ccc4c3)n2)cc(OC)c1OC [Compound 36, (2-(1H–Indol-5-yl)thiazol-4-yl)(3,4,5-trimethoxyphenyl)methanone]
inhibition of tubulin polymerization as compared to vehicle [10]: 69%

Compound: COc1cc(/C(=N/O)c2csc(-c3ccccc3)n2)cc(OC)c1OC [Compound 13a, (Z)-(2-Phenylthiazol-4-yl)(3,4,5-trimethoxyphenyl)methanoneOxime]
activity of syn-isomer relative to anti isomer 13b ([1]; 13a vs 13b): 10 fold

Compound: COc1cc(C(=O)c2csc(Nc3ccccc3)n2)cc(OC)c1OC [Compound 45a, (2-(Phenylamino)thiazol-4-yl)(3,4,5-trimethoxyphenyl)methanone]
solubility compared with compound 1 ([9]; PBS): improved solubility
activity relative to 47 [1]: over 20 fold
IC50 [1]: 0.035 to 0.065 µM

Compound: (Z)-2-Phenyl-4-(3,4,5-trimethoxystyryl)thiazole [Compound 20]
IC50 ([2]; SRB assay, 96 h treatment): > 10 µM
antiproliferative activity [1]: lost activity
IC50 ([3]; SRB assay, 96 h treatment): > 10 µM
IC50 ([4]; SRB assay, 96 h treatment): > 10 µM
IC50 [5]: 11 ± 2.8 µM
IC50 ([6]; SRB assay, 96 h treatment): > 10 µM
IC50 [7]: 46.5 ± 23.3 µM
IC50 [8]: 10.6 ± 5.8 µM

Compound: COc1cc(C(=O)c2csc(-c3ccccc3)n2)cc(OC)c1OC [Compound 1]
IC50 ([4]; Homo sapiens, PPC-1, 96 h): 0.043 ± 0.005 µM
IC50 ([6]; Homo sapiens, PC-3, 96 h): 0.021 ± 0.001 µM

Compound: (E)-2-Phenyl-4-(3,4,5-trimethoxystyryl)thiazole [Compound 21]
IC50 ([2]; SRB assay, 96 h treatment): > 10 µM
antiproliferative activity [1]: lost activity
IC50 ([3]; SRB assay, 96 h treatment): > 10 µM
IC50 ([4]; SRB assay, 96 h treatment): > 10 µM
IC50 [5]: 32.8 ± 13 µM
IC50 ([6]; SRB assay, 96 h treatment): > 10 µM
IC50 [7]: > 100 µM
IC50 [8]: 30.8 ± 12 µM

Compound: COc1cc(C(=O)c2cc(-c3ccccc3)n[nH]2)cc(OC)c1OC [Compound 9f, (3-Phenyl-1H–pyrazol-5-yl)(3,4,5-trimethoxyphenyl)methanone]
antiproliferative activity [1]: hundreds of nanomolar range

Compound: 3-(3,4,5-Trimethoxyphenylsulfinyl)biphenyl [Compound 25]
IC50 ([2]; SRB assay, 96 h treatment): > 10 µM
IC50 ([3]; SRB assay, 96 h treatment): > 10 µM
IC50 ([4]; SRB assay, 96 h treatment): > 10 µM
IC50 [5]: > 10 µM
IC50 ([6]; SRB assay, 96 h treatment): > 10 µM
IC50 [7]: > 10 µM
IC50 [8]: > 10 µM

IC50 [1]: 0.02 to 0.06 µM
Compound: COc1cc(/C(=N\C#N)c2csc(-c3ccccc3)n2)cc(OC)c1OC [Compound 16, N-((2-Phenylthiazol-4-yl)(3,4,5-trimethoxyphenyl)methylene)cyanamide]

Compound: COc1cc(C(=O)N2CCC(c3ccccc3)CC2)cc(OC)c1OC [Compound 9i, (4-Phenylpiperidin-1-yl)(3,4,5-trimethoxyphenyl)methanone]
antiproliferative activity [1]: totally abolished activity

Compound: COc1cc(C(=O)C2COC(c3ccccc3)=N2)cc(OC)c1OC (stereo in doubt) [Compound 5, (2R)-(2-Phenyl-4,5-dihydro-oxazol-4-yl)-(3,4,5-trimethoxy-phenyl)-methanone]
antiproliferative activity [1]: hundreds of nanomolar range

Compound: CO/N=C(/c1cc(OC)c(OC)c(OC)c1)c1csc(-c2ccccc2)n1 [Compound 13c, (Z)-(2-Phenylthiazol-4-yl)(3,4,5-trimethoxyphenyl)methanone O-Methyl Oxime]
IC50 ([4]; Homo sapiens, PPC-1, 96 h): > 10 µM

Compound: CNCc1ccc(-c2nc(C(=O)c3cc(OC)c(OC)c(OC)c3)cs2)cc1.Cl [Compound 40, (2-(4-((Methylamino)methyl)phenyl)thiazol-4-yl)(3,4,5-trimeth-oxyphenyl)methanone Hydrochloride]
antiproliferative activity [1]: abrogated activity

solubility compared with compound 1 ([9]; PBS): improved solubility
IC50 [1]: 0.035 to 0.065 µM
Compound: COc1cc(C(=O)c2csc(Nc3ccc(F)cc3)n2)cc(OC)c1OC [Compound 45c, (2-(p-Fluorophenylamino)thiazol-4-yl)(3,4,5-trimethoxyphenyl)-methanone]

increased exposure (AUC) by the oral route as compared to 1 [11]: more than 4.3 fold
Compound: COc1cc(C(=O)c2csc(Nc3ccc(F)cc3)n2)cc(OC)c1OC.Cl [Compound 46c, (2-(p-Fluorophenylamino)thiazol-4-yl)(3,4,5-trimethoxyphenyl)-methanone Hydrochloride Salt]
